Measurements taken from PubChem BioAssay AID651740 (Broad Institute, 2012).
In all, about 5,600 compounds went through this assay and about 1,200 (21%) were called active. Roughly 3% stayed inconclusive and do not appear here. Not all results are given here. A number with no mark means an inactive call.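 How the source made its calls: active means mean inhibition above about 95%, with at least 55% of replicates also reaching it (limit read from the data); inconclusive means meets just one of the two conditions; inactive means meets neither condition.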

Test: inhibitors of intracellular T. cruzi replication, confirmation, NIH3T3 host cells, beta-gal parasites, cherry-pick, set 2 (AID 651740);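 further: plate controls were neutral control median for no effect and positive control median for full effect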
Conditions: T. cruzi beta-gal in NIH3T3, GalScreen luminescence, 90 h; at 2.09 µM; hits give high values
How it was run: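 Timing: host attachment 3 h, co-culture ≥90 h, lysis 60 min / Test system: NIH/3T3 host cells with beta-gal T. cruzi Tulahuen C4 / Quantity: 5,000 fibroblasts/well / Dosing: single point, 100 nL compound in DMSO pinned per well / Buffer or medium: 2% FBS DMEM with PSG / Detection: GalScreen luminescence (substrate 1:25 in Buffer B) after cell lysis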

SMILES | inhibition
C[C@@H]1CN([C@@H](C)CO)C(=O)c2cc(NC(=O)Cc3ccccc3)ccc2O[C@@H]1CN(C)Cc1ccc(Oc2ccccc2)cc1 | 94.9%
O=C(c1cnccn1)N1CC[C@@H]2[C@H](CO)Nc3ccc(-c4cccc(F)c4)cc3[C@@H]21 | 87.3%
COCCNC[C@@H]1[C@H](c2ccccc2)[C@H](CO)N1c1nc(C)c(C)s1 | 5.12%
CNC[C@H]1OCCCC[C@@H](C)Oc2ccc(NS(C)(=O)=O)cc2C(=O)N([C@H](C)CO)C[C@H]1C | -9.33%
O=C(NCC1CCCCC1)[C@H]1[C@H](CO)[C@H]2Cn3c(cccc3=O)[C@H]2N1C(=O)CC1CC1 | 30.6%
Cc1ccccc1-c1ccc([C@H]2[C@H]3CN(S(=O)(=O)c4ccc(F)cc4)CCCCN3[C@H]2CO)cc1 | 93.8%
CC(=O)N1[C@H](CNC(=O)C2CC2)[C@@H](c2ccc(-c3cccc(F)c3)cc2)[C@@H]1CO | -2.15%
C[C@@H]1CCCCO[C@H](CN(C)Cc2ccc(C(F)(F)F)cc2)[C@H](C)CN([C@H](C)CO)C(=O)c2cc(NC(=O)Nc3ccc(F)cc3)ccc2O1 | 117% (active)
C[C@H]1CCCCO[C@@H](CN(C)C(=O)NC2CCCCC2)[C@@H](C)CN([C@@H](C)CO)C(=O)c2cc(NS(=O)(=O)c3ccc(Cl)cc3)ccc2O1 | 68%
O=C(C1CCCC1)N1CCCCN2[C@@H](CO)[C@H](c3ccc(-c4cccc(F)c4)cc3)[C@@H]2C1 | 78.2%
C[C@@H]1CN([C@H](C)CO)C(=O)c2cc(NS(=O)(=O)c3cccs3)ccc2O[C@@H](C)CCCCO[C@H]1CN(C)Cc1ccc(C(F)(F)F)cc1 | 112% (active)
CCCNC(=O)N(C)C[C@@H]1Oc2ncc(C#Cc3ccccc3F)cc2C(=O)N([C@@H](C)CO)C[C@H]1C | 94.5%
O=S(=O)(Cc1ccccc1)N1CCCCN2[C@@H](CO)[C@H](c3ccc(-c4ccccc4)cc3)[C@@H]2C1 | 78.8%
CC(C)CC#Cc1ccc2c(c1)O[C@H](CN(C)C(=O)C1CC1)[C@@H](C)CN([C@@H](C)CO)S2(=O)=O | 58.8%
C[C@H](CO)N1C[C@H](C)[C@@H](CN(C)Cc2ccc(-c3ccccc3)cc2)Oc2ccc(NC(=O)CCC(F)(F)F)cc2CC1=O | 89.8%
COCC(=O)N1CC[C@@H]2[C@@H](CO)Nc3ccc(-c4cccc(C#N)c4)cc3[C@@H]21 | 30.7%
COc1ccc(S(=O)(=O)N2CCCCN3[C@H](C2)[C@H](c2ccc(C#CCC(C)C)cc2)[C@@H]3CO)cc1 | 109% (active)
C[C@@H]1CCCCO[C@H](CN(C)C(=O)NC2CCCCC2)[C@H](C)CN([C@H](C)CO)C(=O)c2cc(NC(=O)Nc3ccc(F)cc3)ccc2O1 | 105% (active)

SMILES | inhibition
O=C(Nc1ccc(-c2ccccc2)cc1)[C@H]1[C@H](CO)[C@H]2Cn3c(cccc3=O)[C@H]2N1CC1CC1 | 33.8%
C[C@H](CO)N1C[C@H](C)[C@@H](CN(C)S(=O)(=O)c2ccccc2F)Oc2ncc(C#Cc3ccccc3F)cc2C1=O | 93.7%
C[C@@H]1CN([C@@H](C)CO)S(=O)(=O)c2ccc(-c3cccc(F)c3)cc2O[C@@H]1CN(C)S(=O)(=O)c1ccccc1 | 94.1%
C[C@@H]1CN([C@@H](C)CO)S(=O)(=O)c2ccc(C#Cc3ccc(F)cc3)cc2O[C@H]1CN(C)S(C)(=O)=O | 27.8%
C[C@@H]1CCCCO[C@H](CN(C)C(=O)CCC(F)(F)F)[C@H](C)CN([C@H](C)CO)C(=O)c2cc(NS(C)(=O)=O)ccc2O1 | 7.29%
C[C@H]1CN([C@@H](C)CO)S(=O)(=O)c2ccc(C#CC3CCCC3)cc2O[C@@H]1CN(C)C(=O)c1cccc(F)c1 | 100% (active)
CN1C(=O)c2cc(NC(=O)Nc3ccccc3F)ccc2OC[C@H]2O[C@H](CC(=O)NCc3ccc(-c4ccccc4)cc3)CC[C@H]21 | 104% (active)
N#C[C@@H]1[C@@H](c2ccc(/C=C/c3ccccc3)cc2)[C@@H](CO)N1C(=O)C1CC1 | 68.6%
C[C@H](CO)N1C[C@H](C)[C@H](CN(C)Cc2ccc(-c3ccccc3)cc2)Oc2ccc(NC(=O)Nc3ccc(F)cc3)cc2CC1=O | 83.3%
CC(C)CC#Cc1ccc2c(c1)O[C@H](CN(C)Cc1cccnc1)[C@H](C)CN([C@@H](C)CO)S2(=O)=O | 81.2%
O=S(=O)(c1ccccc1)N1CC[C@@H]2[C@@H](CO)Nc3ccc(C#Cc4cccc(F)c4)cc3[C@@H]21 | 101% (active)
C[C@@H]1CN([C@@H](C)CO)C(=O)Cc2cc(NC(=O)C3CCCCC3)ccc2O[C@@H]1CN(C)Cc1ccc(C(=O)Nc2ccccc2N)cc1 | 83.7%
C[C@@H]1CN([C@@H](C)CO)S(=O)(=O)c2ccc(C#CCC3CCCC3)cc2O[C@H]1CN(C)C(=O)CC1CC1 | 64.9%
Cc1ccc(S(=O)(=O)Nc2ccc3c(c2)C(=O)N([C@@H](C)CO)C[C@@H](C)[C@H](CN(C)C(=O)Nc2cccc4ccccc24)OCCCC[C@H](C)O3)cc1 | 66.1%
C[C@@H]1CN([C@@H](C)CO)C(=O)c2cc(NC(=O)Nc3cccc4ccccc34)ccc2O[C@@H](C)CCCCO[C@H]1CN(C)Cc1ccccc1 | 94.8%
N#Cc1cccc(-c2ccc([C@H]3[C@H](CO)N4CCCCN(C(=O)Nc5cccc(F)c5)C[C@@H]34)cc2)c1 | 87.9%
C[C@@H]1CN([C@H](C)CO)C(=O)c2cc(C#Cc3ccccn3)cnc2O[C@H]1CN(C)Cc1ccccc1 | 76.7%
COc1ccc(NC(=O)Nc2ccc3c(c2)C(=O)N([C@H](C)CO)C[C@H](C)[C@H](CN(C)S(=O)(=O)c2ccc(Cl)cc2)OCCCC[C@H](C)O3)cc1 | 107% (active)
